The values below come from article PMC3823230 (Journal of Cellular and Molecular Medicine, 2012).

Where a name gives a salt, the structure may show the parent alone. Read-outs that look alike come from different tables or passages of the source.

The test system of assay [1] is antibiotic-resistant strain (A–E) of P. aeruginosa. Description: MIC against antibiotic-resistant strains. To be noted: for MIC, P. aeruginosa strain A / Resistance/sensitivity class, strain A: antibiotic-resistant strain A; for MIC, P. aeruginosa strain B / Resistance/sensitivity class, strain B: antibiotic-resistant strain B; for MIC, P. aeruginosa strain C / Resistance/sensitivity class, strain C: antibiotic-resistant strain C; for MIC, P. aeruginosa strain D / Resistance/sensitivity class, strain D: antibiotic-resistant strain D; for MIC, P. aeruginosa strain E / Resistance/sensitivity class, strain E: antibiotic-resistant strain E; for MIC: Pseudomonas aeruginosa. Format: cell-based, Pseudomonas aeruginosa.

Assay [2] has as its system db/db mice wounds with methicillin-resistant S. aureus. Description: Diabetic mouse infectious. Format: in vivo. The method, boiled down: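 Male C57BL/6 db/db mice, n = 6–8 per group, backs depilated 3 days before surgery. Under anaesthesia, 15 mm dorsal punch biopsy wounds received 100 μl MRSA (1 × 10^4 cfu/ml) topically, with or without peptide (100 μg/ml) or saline, under semi-permeable polyurethane dressing. Dosing and photographic wound-area measurement on days 0, 2, 4, 7, 9, 11, 14, 16. Means ± S.E.M.; ANOVA with Fisher's PLSD.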

In assay [3] the test system is C57BL/6 db/db mice, punch biopsy wounds. Briefly: Diabetic mouse wound-healing model. Format: in vivo. To be noted: topical 100 μg/ml.
Assay [4] deals with NIBS minipigs, full-thickness excisional wounds. Briefly: Porcine wound-healing model. To be noted: anti-vWF staining; in comparison to control group; N = 6. In kind it is in vivo, pig. The gist of the method: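 Three male NIBS minipigs (32.0–33.5 kg) premedicated with ketamine 500 mg/body under isoflurane 2–4%. Four 25 mm, 10 mm-deep full-thickness excisional wounds per side abdomen, 30 mm apart. Peptide 100 μg/ml or saline (200 μl/site) applied on days 0, 2, 4, 6, 8, 10 under polyurethane dressing. Day-12 frozen sections were acetone-fixed (−20°C, 15 min), and capillary EC immunostained with anti-vWF (1:200).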

Setting [5] is: read-out: MIC, P. aeruginosa strain A.
Setting [6] is: read-out: MIC, P. aeruginosa strain B.
Where [7] appears, read: read-out: MIC, P. aeruginosa strain C.
Setting [8] is: read-out: MIC, P. aeruginosa strain D.
The mark [9] stands for this setting: read-out: MIC, P. aeruginosa strain E.

For the compound `CO/N=C(\C(=O)N[C@@H]1C(=O)N2C(C(=O)O)=C(C[N+]3(C)CCCC3)CS[C@H]12)c1csc(N)n1.Cl.O.[Cl-]` [CFPM, cefepime hidrochloride hydrate], in assay [1], the “MIC, P. aeruginosa strain A” value was less than 8 µg/mL; the “MIC, P. aeruginosa strain B” value is less than 8 µg/mL; the “MIC, P. aeruginosa strain C” value was less than 8 µg/mL; the “MIC, P. aeruginosa strain D” value is less than 8 µg/mL. Further, the “MIC, P. aeruginosa strain E” value in assay [1] was greater than 16 µg/mL.

Consider `CC(C)(O/N=C(\C(=O)N[C@@H]1C(=O)N2C(C(=O)[O-])=C(C[n+]3ccccc3)CS[C@H]12)c1csc(N)n1)C(=O)O` [CAZ, ceftazidime hydrate], for which the MIC in assay [1] (setting [5]) is less than 8 µg/mL; in assay [1] (setting [6]), less than 8 µg/mL; in assay [1] (setting [7]), less than 8 µg/mL; in assay [1] (setting [8]), less than 8 µg/mL; in assay [1] (setting [9]) it was greater than 32 µg/mL. Also, the “Resistance/sensitivity class, strain A” value in assay [1] was “S”. For the same compound, the “Resistance/sensitivity class, strain B” value in assay [1] was “S”. In assay [1], the “Resistance/sensitivity class, strain C” value is recorded as “S”. For the same compound, the “Resistance/sensitivity class, strain D” value in assay [1] is “S”. In addition, the “Resistance/sensitivity class, strain E” value in assay [1] is “R”.

Regarding `NC[C@H]1O[C@H](O[C@H]2[C@H](O)[C@@H](O[C@H]3O[C@H](CO)[C@@H](O)[C@H](N)[C@H]3O)[C@H](N)C[C@@H]2N)[C@H](N)C[C@@H]1O` [TOB, tobramycin], the MIC in assay [1] (setting [5]) was greater than 8 µg/mL. The MIC in assay [1] (setting [6]) was less than 4 µg/mL. The MIC in assay [1] (setting [7]) was greater than 8 µg/mL. In assay [1] (setting [8]), the MIC was less than 4 µg/mL. The MIC in assay [1] (setting [9]) was less than 4 µg/mL. Moreover, in assay [1], the “Resistance/sensitivity class, strain A” value is recorded as “R”; the “Resistance/sensitivity class, strain B” value was “S”; the “Resistance/sensitivity class, strain C” value is listed as “R”; the “Resistance/sensitivity class, strain D” value was “S”. Besides, the “Resistance/sensitivity class, strain E” value in assay [1] is recorded as “S”.

Turning to `O=C(O)c1cn(C2CC2)c2cc(N3CCNCC3)c(F)cc2c1=O` [CPFX, Ciprofloxacin hydrochloride], the MIC in assay [1] (setting [5]) is less than 1 µg/mL; in assay [1] (setting [6]), less than 1 µg/mL; in assay [1] (setting [7]), less than 1 µg/mL; in assay [1] (setting [8]), less than 1 µg/mL; in assay [1] (setting [9]), greater than 2 µg/mL.

Consider “LL37: well-known antimicrobial peptide with angiogenic effects”, for which, in assay [2] (MRSA 1 x 10^4 cfu/ml, co-treatment 100 μg/ml), the “Yellow pus on MRSA-infected wounds” value was “attenuated the increase of yellow pus”. The Infectious wound size result in assay [2] (MRSA, 100 μg/ml, days 11, 14 and 16 after treatment) is given as “significantly decreased wound size”. Also, the “Blood flow around the wound (LDI), diabetic mouse” value in assay [3] (3 days after operation, compared with control group) was “significantly increased the blood flow”. For the same compound, the “Spontaneous S. aureus infection of wounds during experiment” value in assay [3] (db/db mice) is on record as “none of the mice”. Besides, in assay [3] (db/db mice, day 14, versus control), the “Wound size, diabetic mouse” value is listed as “significantly decreased wound size”. Besides, the “Microcapillary density, porcine wound” value in assay [4] was “significantly increased”.

Consider Gentamicin sulfate [GM], for which, in assay [1], the “MIC, P. aeruginosa strain A” value is greater than 8 µg/mL; the “Resistance/sensitivity class, strain A” value is listed as “R”; the “MIC, P. aeruginosa strain B” value is less than 4 µg/mL; the “Resistance/sensitivity class, strain B” value is listed as “S”. Besides, in assay [1], the “MIC, P. aeruginosa strain C” value was greater than 8 µg/mL; the “Resistance/sensitivity class, strain C” value is given as “R”; the “MIC, P. aeruginosa strain D” value was less than 4 µg/mL; the “Resistance/sensitivity class, strain D” value is listed as “S”. The “MIC, P. aeruginosa strain E” value in assay [1] is 8 µg/mL.

`C[C@H]1COc2c(N3CCN(C)CC3)c(F)cc3c(=O)c(C(=O)O)cn1c23` [LVFX, levofloxacin hydrate]: the MIC in assay [1] (setting [5]) is less than 2 µg/mL; in assay [1] (setting [6]), less than 2 µg/mL; in assay [1] (setting [7]) it was less than 2 µg/mL; in assay [1] (setting [8]) it was 4 µg/mL; in assay [1] (setting [9]), greater than 4 µg/mL. Moreover, the “Resistance/sensitivity class, strain A” value in assay [1] is listed as “S”. The “Resistance/sensitivity class, strain B” value in assay [1] is “S”. The “Resistance/sensitivity class, strain C” value in assay [1] is given as “S”. In addition, the “Resistance/sensitivity class, strain D” value in assay [1] is given as “S”. The “Resistance/sensitivity class, strain E” value in assay [1] is given as “R”.

Turning to `C[C@H]1[C@H](NC(=O)/C(=N\OC(C)(C)C(=O)O)c2csc(N)n2)C(=O)N1S(=O)(=O)O` [AZT, aztreonam], the MIC in assay [1] (setting [5]) is less than 8 µg/mL. For the same compound, in assay [1] (setting [6]), the MIC is greater than 16 µg/mL. Further, the MIC in assay [1] (setting [7]) was less than 8 µg/mL. Further, the MIC in assay [1] (setting [8]) is less than 8 µg/mL. The MIC in assay [1] (setting [9]) was greater than 16 µg/mL. Besides, in assay [1], the “Resistance/sensitivity class, strain A” value is listed as “S”; the “Resistance/sensitivity class, strain B” value is given as “R”; the “Resistance/sensitivity class, strain C” value is listed as “S”; the “Resistance/sensitivity class, strain D” value was “S”. For the same compound, the “Resistance/sensitivity class, strain E” value in assay [1] is given as “R”.

For `C[C@@H]1O[C@@H]1P(=O)(O)O` [FOM, fosfomycin sodium], the minimum inhibitory concentration (MIC) in assay [1] (setting [5]) is greater than 16 µg/mL. The MIC in assay [1] (setting [6]) was greater than 16 µg/mL. In assay [1] (setting [7]), the MIC is greater than 16 µg/mL. In assay [1] (setting [8]), the MIC is greater than 16 µg/mL. For the same compound, the MIC in assay [1] (setting [9]) is greater than 16 µg/mL. Also, in assay [1], the “Resistance/sensitivity class, strain A” value is recorded as “R”; the “Resistance/sensitivity class, strain B” value was “R”; the “Resistance/sensitivity class, strain C” value is “R”; the “Resistance/sensitivity class, strain D” value is recorded as “R”. Further, the “Resistance/sensitivity class, strain E” value in assay [1] is reported as “R”.

`CCN1CCN(C(=O)N[C@@H](C(=O)N[C@@H]2C(=O)N3C(C(=O)O)=C(CSc4nnnn4C)CS[C@H]23)c2ccc(O)cc2)C(=O)C1=O` [CPZ, cefoperazone sodium]: the MIC is less than 16 µg/mL in assay [1] (setting [5]); 32 µg/mL in assay [1] (setting [6]); less than 16 µg/mL in assay [1] (setting [7]); less than 16 µg/mL in assay [1] (setting [8]); greater than 32 µg/mL in assay [1] (setting [9]). In addition, the “Resistance/sensitivity class, strain A” value in assay [1] is reported as “S”. In addition, the “Resistance/sensitivity class, strain C” value in assay [1] is “S”. Also, in assay [1], the “Resistance/sensitivity class, strain D” value is recorded as “S”. For the same compound, in assay [1], the “Resistance/sensitivity class, strain E” value is given as “R”.

A word on the MIC: it is the smallest concentration in the dilution series that meets the test's criterion for growth inhibition.
